Assay results: ChEMBL document CHEMBL5154785, “Hypothesis-Driven, Structure-Based Design in Photopharmacology: The Case of eDHFR Inhibitors” (J Med Chem, 2022)
Values after ≈ are worked out from the molar mass of the structure shown. Active and inactive are the calls of the source. The calls are words filed in the database; no cut-off is given here.

Key:
[1] = tested on: Escherichia coli; test: Antibacterial activity against Escherichia coli CS1562 assessed as reduction in bacterial growth under dark condition measured after 24 hrs by plate reader method; assay type: functional
Summary of the method: (§1)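 E. coli CS1562 grown overnight at 37 °C in LB with tetracycline (10 μg/mL), then diluted to 0.002 OD600. Compound serial dilutions made in DMSO and diluted 25-fold in LB. Irradiated set exposed to 355 nm for 30 min before adding cells; dark set not irradiated. Triplicates grown overnight at 37 °C with OD600 read every 10 min, background-corrected to t=0.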

[2] = tested on: Escherichia coli; test: Antibacterial activity against Escherichia coli CS1562 assessed as reduction in bacterial growth irradiated with 355 nm light measured after 24 hrs by plate reader method; assay type: functional; settings: CS1562, light or radiation study; summary of the method: as §1
[3] = tested on: Escherichia coli; test: Antibacterial activity against Escherichia coli CS1562 assessed as reduction in bacterial growth at 20 uM measured after 24 hrs under dark condition by plate reader method; assay type: functional, organism-based; summary of the method: as §1
[4] = tested on: Escherichia coli; test: Antibacterial activity against Escherichia coli CS1562 assessed as reduction in bacterial growth at 20 uM irradiated with 355 nm light measured after 24 hrs by plate reader method; assay type: functional, organism-based; summary of the method: as §1
[5] = Inhibition of Escherichia coli DHFR preincubated with NADPH for 3 mins followed by compound addition for 7 mins under dark condition by colorimetric assay
Summary of the method: (§2)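 In-house E. coli DHFR expressed in BL21(DE3) and Ni-NTA purified. Enzyme (~20 ng) preincubated with 60 μM NADPH, then with inhibitor at 10^-5 to 10^-12 M final, 1% DMSO. Dark samples heat-adapted to the trans isomer; irradiated samples brought to PSS at 100 μM for 15–45 min. Reaction started with 15 μM dihydrofolate, A340 followed every 5 s for 300 s at 25 °C. Triplicates; activity taken relative to a DMSO control; IC50 from nonlinear regression.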

[6] = Inhibition of Escherichia coli DHFR irradiated with 390 nm light preincubated with NADPH for 3 mins followed by compound addition for 7 mins by colorimetric assay; summary of the method: as §2
[7] = Half life of compound; assay type: physicochemical
Summary of the method: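 Metastable-isomer thermal relaxation tracked as recovery of the π–π* band under stirring, at 25 °C in DMSO or eDHFR assay buffer, or at 37 °C in 10 mM Tris-HCl pH 7.0. Fitted to a first-order exponential.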

| SMILES | MIC [1] [µM] | MIC [2] [µM] | IC50 [5] [µM] | IC50 [6] [µM] | other results |
| --- | --- | --- | --- | --- | --- |
| COC(C)(C#Cc1cnc(N)nc1N)c1ccc(/N=N/c2cccc(C(=O)O)c2)cc1 (stereo not given) |  |  |  |  | Activity [3]: Active; Activity [4]: Active |
| Nc1ncc(-c2ccc(/N=N/c3ccccc3)cc2)c(N)n1 |  |  | > 10 | > 10 |  |
| Nc1ncc(C#Cc2ccc(/N=N/c3ccccc3)cc2)c(N)n1 |  |  | > 10 | > 10 |  |
| Nc1ncc(/N=N/c2ccccc2)c(N)n1 |  |  | > 10 | > 10 | half-life [7]: 10 s |

Second part, led by results:

| MIC [1] [µM] | MIC [2] [µM] | IC50 [5] [µM] | IC50 [6] [µM] | SMILES | other results |
| --- | --- | --- | --- | --- | --- |
| > 80 | 10 (≈ 6.08 µg/mL) |  |  | COc1cc(Cc2cnc(N)nc2N)cc(OC)c1OCc1cc(Cl)c(/N=N/c2c(Cl)cccc2Cl)c(Cl)c1 |  |
| 20 (≈ 10 µg/mL) | 10 (≈ 5.01 µg/mL) |  |  | COc1ccc(/N=N/c2ccc(COc3c(OC)cc(Cc4cnc(N)nc4N)cc3OC)cc2)cc1 |  |
| 10 (≈ 5.42 µg/mL) | 5 (≈ 2.71 µg/mL) |  |  | COc1cc(Cc2cnc(N)nc2N)cc(OC)c1OCc1cc(F)c(/N=N/c2c(F)cccc2F)c(F)c1 |  |
